Rows were chosen to be rich in hits. Some 4.8% of all compounds tested hit in one or more screens of this group.
Beta cell apopt = beta cell apoptosis inhibition | INS-1E cytokine-induced death, ATP luminescence, 48 h; percent of positive-control rescue, neutral wells zero | protection from apoptosis, % (test concentration not listed) | actives 0.8% (n = 300,000);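 active = Every replicate reaches about 75%, or at least half do and their mean reaches it too, limit read from the data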;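 also: 0% = cytokine-treated negative control wells and 100% = positive control rescue; higher means more ATP so stronger rescue from cytokine killing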
Efflux pump mplx = blocks antifungal efflux pumps in multiplex yeast assay; S. cerevisiae Candida pump triplex, Nile Red efflux; actives 0.44% (n = 330,000); inhibition, % at 10 µM;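 active = plate passing quality check with inhibition over a set limit, or well fluorescence over plate mean plus 4 SD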;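 also: Nile Red retained in pooled yeast measured as flow cytometry median fluorescence; 0% = buffer negative control and 100% = Enniatin B positive control; higher means more Nile Red kept so more efflux inhibition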
Mot1-301 SUMO = SUMOylation pathway inhibition by Mot1-301 growth rescue; S. cerevisiae Mot1-301 growth rescue, ATP luminescence, 38.5C; percent above DMSO median, 100 means doubled; growth rescue, % at 18.8 µM; actives 1% (n = 320,000); AID 2716;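 active = every valid replicate shows activation above 250% relative to neutral control wells; inactive = the rest, any valid replicate at or below 250%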;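 also: OY570 slx delta 5 strain wells were the positive control but not used for scaling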
CSC inhib = blocks cancer stem cells; cancer stem cell-like cells viability, luminescence; inhibition, % at 7.5 µM; actives 1.1% (n = 300,000); AID 2717; in the data active = inhibition above about 75%; tested in HMLE shEcad cells
WT yeast gro inh = growth inhibition of WT yeast, mitochondrial fusion screen; inhibition, % at 10 µM; mitochondrial fusion phenotypic screen, WT strain; actives 2.1% (n = 190,000); in the data active = inhibition above about 58%; tested in S. cerevisiae
T cruzi repl = blocks replication of Trypanosoma cruzi | T. cruzi beta-gal in NIH3T3, luminescence, 90 h | inhibition, % (no concentration beside the values) | actives 1.4% (n = 300,000);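 active = mean inhibition across valid replicates above about 55%, limit read from the data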;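 also: signal also drops with host cell toxicity which is not excluded here; 0% = plate median of DMSO wells and 100% = zero luminescence signal; higher percent means less beta-gal luminescence so fewer parasites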
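assay system = mouse NIH/3T3 fibroblasts infected with β-gal-expressing T. cruzi Tulahuen C4 | input = 5,000 NIH/3T3 host cells per well | buffer or medium = DMEM plus 2% FBS | timing = 3 h host attachment, then at least 90 h co-culture | measured by = GalScreen luminescence, 60 min | evaluation = luminescence reflecting intracellular parasite burden, expressed as percent inhibition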
Active calls of the source: *; ? = inconclusive; · = no result given.

SMILES | Beta cell apopt | Efflux pump mplx | Mot1-301 SUMO | CSC inhib | WT yeast gro inh | T cruzi repl
Cc1ccc(CCNC(=O)CNC(=S)N(Cc2ccccc2)Cc2cccnc2)cc1 | -11 | 0 | 60 | -14 | 1 | 72*
CC(C)Nc1nc(NC(C)C)nc(SCCOC(=O)Nc2ccc(Cl)cc2Cl)n1 | 7 | 0 | 124 | 90* | 66* | 41
CCc1cccc(NC(=O)c2cccc3c2C(=O)N(CC2CCCO2)C3)c1 (configuration not stated) | 2 | 0 | 38 | · | · | 17
O=C(N[C@@H]1C/C=C\C[C@@H](CC(=O)N(CCO)Cc2ccccc2)C(=O)NCCOC1=O)OCC1c2ccccc2-c2ccccc21 | 18 | 1 | 4 | · | · | ·
O=C(CN1CCN(S(=O)(=O)c2ccc(Br)cc2)CC1)N/N=C/c1ccc(Br)s1 | -3 | 0 | 4 | -1 | 31 | 63*
CCn1c2ccccc2c2cc(/C=N/NC(=O)c3cc(O)cc(O)c3)ccc21 | 3 | 0 | -14 | 84* | -1 | 3
Cc1nc(NC(=O)/C=C/c2ccccc2)sc1C(=O)Nc1ccc(Cl)cc1 | 3 | 0 | 8 | -11 | 13 | 45
CN(C)CCCN(C(=O)c1ccco1)c1nc(-c2ccc(Cl)cc2)cs1 | 1 | 0 | 5 | 2 | · | 57*
COc1cc(OC)cc(-c2cc3nc(C)c(CCC(=O)NC(C)CCc4ccco4)c(C)n3n2)c1 (configuration not stated) | 6 | 0 | -14 | -12 | 25 | 65*
COCCn1c(Cc2ccccc2)nnc1SCC(=O)NC1CC1 | -4 | 0 | 314 | -1 | · | -3
COc1ccc(-c2nnc(SCC(=O)NC3CC3)o2)cc1 | 3 | 0 | 4 | -24 | · | ·
Cc1nn(Cc2ccccc2Cl)c(C)c1C(=O)NCCN1C(=O)S/C(=C\c2ccccc2)C1=O | 6 | 0 | 4 | 29 | -30 | 8
c1ccc(-c2nc3ccccn3c2NC2CCCC2)nc1 | · | 0 | 16 | 2 | 68* | -13
CN(CC(=O)NCc1ccc(F)cc1)Cc1ccc(Br)cc1 | -6 | 0 | -8 | 1 | · | -7
CN1CCc2c(sc3nc(SCC(N)=O)n(-c4ccccc4)c(=O)c23)C1 | -2 | 0 | 0 | 9 | -4 | 16
O=C(Cc1ccccc1)Nc1nc(-c2ccc(F)c(F)c2)cs1 | 0 | 0 | -2 | 9 | · | 13
O=P(O)(OCc1ccccc1)OCc1ccccc1 | 0 | 0 | -34 | -13 | · | ·
CCOC(=O)/C=C/C(=O)Nc1cccc([N+](=O)[O-])c1 | -4 | 0 | 16 | 108* | 43 | 35
O=C(Cc1ccccc1F)Nc1nc(-c2ccc(F)c(F)c2)cs1 | -2 | 0 | 60 | 60 | · | 12
CC(C)(C)C1CCC(=NOC(=O)c2ccc(F)cc2)CC1 (configuration not stated) | -6 | 0 | 282 | -3 | 98* | -5
COC(=O)[C@@H]1CC[C@H](C)[C@@H](c2ccc(C)cc2)N1C(=O)c1ccc(/C=N/O[C@@H](C)c2cn([C@H](CO)Cc3ccccc3)nn2)cc1 | 4 | · | -10 | 32 | 16 | 62*
COc1ccc(CNC(=O)c2c(C)oc3c2C(=O)c2ccccc2C3=O)cc1 | 109* | 0 | -29 | 100* | 58 | 39
COc1ccc([C@H]2CC(=O)C=C(c3ccc(Cl)c(F)c3)C2)cc1 | 1 | 0 | 29 | -2 | · | ·
CC(C)Oc1ccc(CNC2CCOC(C)(C)C2)cc1 (configuration not stated) | 2 | 0 | 7 | -10 | 26 | 7
CCN1/C(=C/c2ccc3cc(C)cc(C)c3[n+]2CC)Sc2cc(C)ccc21 | · | · | · | · | 95* | ·
SMILES | Beta cell apopt | Efflux pump mplx | Mot1-301 SUMO | CSC inhib | WT yeast gro inh | T cruzi repl
CC1Oc2ccccc2C=C1C1/C(=C(/O)c2ccccc2)C(=O)C(=O)N1CCCN(C)C (configuration not stated) | -1 | 0 | 286* | -7 | 4 | -16
Cc1ccc(N2C(=O)C3CCCN3C2=S)cc1 (configuration not stated) | 3 | 0 | 231 | -2 | · | -1
O=C(c1ccc(COc2ccc(Cl)cc2)cc1)N1CCCCC1 | -5 | 0 | 8 | 1 | 60* | 26
O=C(NCc1cccnc1)c1ccc(NC(=O)c2cccc([N+](=O)[O-])c2)cc1 | 140* | 0 | 59 | 25 | -9 | -32
CC(C)Oc1cccc(C(=O)C2CCCN(Cc3ccc(Oc4ncccn4)cc3)C2)c1 (configuration not stated) | -3 | 0 | 8 | 5 | 7 | 66*
O=C(NNC(=O)c1ccccc1Cl)c1cc2cc(OC(F)(F)F)ccc2[nH]1 | · | 0 | -14 | · | · | -7
Cc1onc(-c2c(F)cccc2Cl)c1C(=O)Nc1cccc(S(=O)(=O)NC2=NCCC2)c1 | 11 | 0 | -11 | · | · | 3
CCc1ccc(OCC(=O)NC(NC(=S)Nc2ccc(C)cc2C)C(Cl)(Cl)Cl)cc1 (configuration not stated) | 95* | 0 | 156 | -9 | 20 | 31
CCOC(=O)c1cnc(Nc2nc3ccccc3o2)nc1CSC(=S)N(CC)CC | 19 | 1 | -10 | · | 32 | 61*
CCN(CC(=O)NC1CCS(=O)(=O)C1)S(=O)(=O)c1ccc(C)c(C)c1 (configuration not stated) | 2 | 0 | -6 | -15 | 0 | -3
CCOC(=O)N1CCN(C(=S)Nc2ccc3nc(N4CCN(CC)CC4)cc(C)c3c2)CC1 | 0 | 1 | -6 | 24 | 1 | 23
c1ccc(-[n+]2nc(Nc3cccc4ccccc34)sc2-c2c3ccccc3cc3ccccc23)cc1 | 117* | 0 | -4 | 6 | · | ·
O=C(N/N=C/c1c(O)ccc2ccccc12)c1cccc(C(F)(F)F)c1 | · | 0 | 149 | · | 6 | 57*
Fc1cccc(-c2cc3nc4c(c(NCc5ccco5)n3n2)CCCC4)c1 | 20 | 0 | 24 | 93* | 83* | 41
Cc1cc(=O)cc(C)n1-c1ccc(F)cc1F | -4 | 0 | -1 | -4 | -4 | -10
COc1cc(/C=N/n2cc(-c3ccccc3)[nH]c2=S)cc(OC)c1O | -2 | 0 | 540* | -7 | · | -3
CSc1cccc(NC(=O)CNS(=O)(=O)c2ccccc2)c1 | -13 | 0 | -2 | -6 | · | 4
Cc1ccc(S(=O)(=O)N2CCC(NC(=O)c3cccc(C)c3)CC2)cc1 | -3 | 0 | 0 | -15 | 10 | -17
COC(=O)c1ccc(/C=C/C(=O)OCC(=O)c2ccc[nH]2)cc1 | -8 | 0 | 12 | -1 | · | ·
c1ccc(-c2nc(NCc3cccnc3)c3oc4ccccc4c3n2)cc1 | 1 | 0 | 92 | 31 | 72* | 56*
CCCCC(=O)NC(c1ccccc1Cl)c1ccc2cccnc2c1O (configuration not stated) | 106* | 0 | 3 | 99* | · | 51
Cc1ccc(NS(=O)(=O)c2cc([N+](=O)[O-])ccc2NNC(=S)Nc2cc(C)ccc2C)c(C)c1 | ? | 0 | 70 | 80* | 27 | 9
O=C(CSc1nnc(-c2ccccc2)n1Cc1ccco1)Nc1ccc2c(c1)OCCO2 | 1 | 0 | -2 | -8 | 21 | 1

Screening data: PubChem, several laboratories
